Results gathered from unrelated publications.
Lines come from different studies, so protocols differ.
Target: Casein kinase I isoform alpha (CSNK1A1, Homo sapiens, UniProt P48729)

| Compound | test | conditions | measurement | value |
| --- | --- | --- | --- | --- |
| COc1ncccc1-c1cnn2ccc(N3CCN(C(=O)OC(C)C)CC3)nc12 | binding, competition with immobilised ligand | 1 µM | remaining binding | 100% |
| O=c1[nH]c2ccccc2n1C1CCN(Cc2ccc(-c3[nH]c4cc5ncnc5cc4nc3-c3ccccc3)cc2)CC1 | cell-free assay | 0.5 µM | remaining signal | 96% |
| Cn1cc(-c2cc(F)cc(N3CCn4c(cc5c4CCCC5)C3=O)c2CO)cc(Nc2ccc(N3CCN(C4COC4)CC3)cn2)c1=O | enzyme activity, inhibitor | 0.1 µM | inhibition | 4% |
| Nc1ncc(-c2nc(N3CCOCC3)nc(N3CCOCC3)n2)c(C(F)F)n1 | binding, competition with immobilised ligand | 10 µM | remaining binding | 72% |
| N#CC1(c2ccccn2)CCN(Cc2cc(C(=O)O)c(=O)n3ccccc23)CC1 | cell-free assay, competition with immobilised ligand | 1 µM | remaining binding | 100% |
| Cn1cc(-c2cccc(N3CCc4c(sc5c4CC(C)(C)C5)C3=O)c2CO)cc(Nc2ccncn2)c1=O | enzyme activity, inhibitor | 1 µM | inhibition | 6% |
| Cc1nn(C)cc1-c1nc2c(N3CCN(Cc4ccc(Cl)cc4)CC3)c(Cl)cnc2[nH]1 | binding, competition with immobilised ligand | 1 µM | remaining binding | 77% |
| Cn1cncc1[C@](O)(COc1ccc(C#N)cc1-c1ccc(OC(F)(F)F)cc1)c1ccc(C#N)cc1 | cell-free assay, competition with immobilised ligand | 1 µM | remaining binding | 100% |
